In PMC4002122 (Chemical Research in Toxicology, 2014):
Several values for one entry are separate records, joined by “and”; a condition that tells them apart may be missing. Equal entries are not always repeated.

What was measured:
[1] = target: T1, UGT1A8 (Homo sapiens, UniProt Q9HAW9); test: Steady state kinetics of glucuronidation by recombinant UGT1A8; assay type: in vitro ADME
T1 sequence (Q9HAW9 26-530): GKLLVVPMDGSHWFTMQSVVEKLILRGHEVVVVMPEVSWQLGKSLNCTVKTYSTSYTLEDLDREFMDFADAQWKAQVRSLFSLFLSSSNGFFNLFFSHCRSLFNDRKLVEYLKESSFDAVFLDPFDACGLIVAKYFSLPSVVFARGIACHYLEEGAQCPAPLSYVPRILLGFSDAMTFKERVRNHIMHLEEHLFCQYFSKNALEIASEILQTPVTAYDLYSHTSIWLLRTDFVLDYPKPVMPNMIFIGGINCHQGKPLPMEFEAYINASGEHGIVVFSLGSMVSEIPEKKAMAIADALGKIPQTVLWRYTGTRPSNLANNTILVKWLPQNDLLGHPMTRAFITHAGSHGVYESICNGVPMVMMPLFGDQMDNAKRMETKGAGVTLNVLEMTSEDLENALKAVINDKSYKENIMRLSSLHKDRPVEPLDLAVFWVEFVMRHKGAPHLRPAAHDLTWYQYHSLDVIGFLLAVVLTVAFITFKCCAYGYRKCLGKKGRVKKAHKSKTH

[2] = system: tubulin; settings: cited from earlier work
[3] = target: T2, UGT1A9 (Homo sapiens, UniProt O60656); test: Steady state kinetics of glucuronidation by recombinant UGT1A9; assay type: in vitro ADME
T2 sequence (O60656 26-530): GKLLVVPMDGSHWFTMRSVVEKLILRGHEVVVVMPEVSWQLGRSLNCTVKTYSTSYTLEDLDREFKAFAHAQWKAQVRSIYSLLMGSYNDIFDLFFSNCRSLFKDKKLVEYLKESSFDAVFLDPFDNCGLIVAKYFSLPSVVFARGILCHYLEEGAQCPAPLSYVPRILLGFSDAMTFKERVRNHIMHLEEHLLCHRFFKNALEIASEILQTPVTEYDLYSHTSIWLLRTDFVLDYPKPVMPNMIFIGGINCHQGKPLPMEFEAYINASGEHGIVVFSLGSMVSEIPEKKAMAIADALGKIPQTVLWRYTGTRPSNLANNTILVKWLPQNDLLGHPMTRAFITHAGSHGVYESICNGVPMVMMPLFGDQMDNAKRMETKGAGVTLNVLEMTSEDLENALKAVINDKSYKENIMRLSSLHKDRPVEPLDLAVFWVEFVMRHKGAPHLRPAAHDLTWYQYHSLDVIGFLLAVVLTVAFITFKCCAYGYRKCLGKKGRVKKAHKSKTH

[4] = target: T3, UGT2B7 (Homo sapiens, UniProt P16662); test: Screening of recombinant UGT2B7 for glucuronidation activity; assay type: in vitro ADME; settings: 250 μM substrate, 5 μg protein, 60 min, 37 °C
T3 sequence (P16662 24-529): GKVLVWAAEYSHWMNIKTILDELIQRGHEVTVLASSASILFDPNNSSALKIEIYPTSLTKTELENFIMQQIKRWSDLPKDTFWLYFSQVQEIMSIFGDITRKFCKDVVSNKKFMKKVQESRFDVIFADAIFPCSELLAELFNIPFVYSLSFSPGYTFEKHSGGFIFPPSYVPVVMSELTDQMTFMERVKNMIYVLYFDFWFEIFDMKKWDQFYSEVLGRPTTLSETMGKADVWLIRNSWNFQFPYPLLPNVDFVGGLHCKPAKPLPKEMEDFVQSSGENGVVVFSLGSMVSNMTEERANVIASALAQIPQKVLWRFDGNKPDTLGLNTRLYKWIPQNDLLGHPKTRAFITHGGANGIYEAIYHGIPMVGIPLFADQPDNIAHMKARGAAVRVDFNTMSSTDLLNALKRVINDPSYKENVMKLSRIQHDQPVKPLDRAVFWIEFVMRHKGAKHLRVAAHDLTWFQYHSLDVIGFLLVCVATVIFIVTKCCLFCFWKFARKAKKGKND
Summary of the method: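 UGT1A1, 1A3, 1A4 and 1A6–1A10 were His-tagged and expressed in baculovirus-infected Sf9 cells; UGT2B4, 2B7, 2B15 and 2B17 were commercial membranes run per supplier protocol. 5 μg membrane protein with 250 μM substrate, 2 mM UDP-GlcUA, Tris–HCl pH 7.4, MgCl2, saccharolactone, 2% DMSO; 37 °C, 60 min; no-substrate controls. Products measured by HPLC-UV/vis; β-glucuronidase hydrolysis separated O- from carboxyl glucuronides.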

[5] = Glucuronidation by human hepatic microsomes; assay type: in vitro ADME; settings: 60 min, 50 μg of human liver proteins, 0.25 mM substrate, 3 mM UDP-GlcUA
Summary of the method: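 Microsomes from individual human livers (10 donors), a pooled liver sample and hepatosomes, or from intestines (13 donors). Substrate dried from ethanol, redissolved in DMSO and sonicated. Incubated 37 °C, 60 min; ethanol stop, centrifuged. Glucuronides measured by reversed-phase HPLC-UV; nmol/mg/min, median and range.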

NI-12a-COO-gluc formation ([1]; COO-glucuronide) | Ks ([1]; NI-12a-O-gluc formation, USI model) [µM] | NI-12a-COO-gluc formation ([3]; COO-glucuronide) | Vmax ([3]; NI-12a glucuronidation) [nm/mg protein/min] | catalytic efficiency, ratio Vmax/Km ([3]; NI-12a glucuronidation) [µL/min/mg] | kinetic model ([3]; NI-12a-O-gluc formation) | NI-ST-05–N–O-gluc formation ([1]; N–O-glucuronide) | Km at 60 min ([3]; human, pH 7.4) [µM] | glucuronidation activity (glucuronide formed) [4] | metabolism with human liver microsomes [5] | SMILES | kinetic model ([1]; NI-12a-O-gluc formation) | antitubulin activity [2] | Vmax ([3]; NI-12a-O-gluc formation) | kinetic model ([3]; NI-ST-05–N–O-gluc formation)
not produced | 950 ± 449 | not produced | 8.3 | 35 | Michaelis–Menten and M–M | – | – | – | – | COc1ccc(/C=C(/C(=O)O)c2cc(OC)c(OC)c(OC)c2)cc1O [NI-12a, (E)-3-(3-hydroxy-4-methoxyphenyl)-2-(3,4,5-trimethoxyphenyl)acrylic acid] | uncompetitive substrate inhibition and USI | effective antitubilin agent | 8.3 nmol/mg/min and 8.3 ± 0.52 nmol/mg/min | –
– | – | – | – | – | – | not produced | < 5 | inactive | – | COc1ccc(C=Cc2cc(OC)cc(OC)c2/C=N/O)cc1 [NI-ST-05, (E)-2,4-dimethoxy-6-(4-methoxystyryl)benzaldehyde oxime] | – | – | – | did not fit any of the kinetic models tested
– | – | – | – | – | – | – | – | No activity | not metabolized | COc1cc(/C=C/c2cc([N+](=O)[O-])c(O)c([N+](=O)[O-])c2)cc(OC)c1 [DNR-1, (E)-4-(3,5-dimethoxystyryl)-2,6-dinitrophenol] | – | – | – | –
